Measured values: ChEMBL document CHEMBL4732027, “Pyridazinone derivatives as potential anti-inflammatory agents: synthesis and biological evaluation as PDE4 inhibitors” (RSC Med Chem, 2021)
Active and inactive are the calls of the source. No cut-off for these calls is given here.

Legend:
[1] = target: T1, 3',5'-cyclic-AMP phosphodiesterase 4B (Homo sapiens, UniProt Q07343); test: Inhibition of recombinant human PDE-4B expressed in Escherichia coli at 20 uM using cAMP as substrate incubated for 60 mins by PDE4 assay kit method relative to control
Procedure, shortened: (§1)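 Human recombinant PDE4 expressed in E. coli, incubated with cAMP and 5'-nucleotidase in 10 mM Tris-HCl pH 7.4 at 30 °C for 60 min. Released phosphate detected colorimetrically after 30 min colour development. IC50 from five concentrations by nonlinear regression; mean of two or three independent runs, each in triplicate.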

Macrophage [2] = test: Antiinflammatory activity against human PBMC derived primary macrophages assessed as reduction in LPS-induced IL-6 level at 50 uM incubated for 24 hrs by ELISA relative to control; type: functional
Procedure, shortened: (§2)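 Macrophages from human blood PBMCs, differentiated 24 h with 25 ng/mL M-CSF, non-adherent cells removed. Stimulated 24 h with 10 ng/mL E. coli LPS in 0.5% DMSO, with compound at 5–50 µM. Supernatant cytokines measured by sandwich ELISA against a recombinant standard curve. Detection limits: IL-1β 3.9, IL-6 and TNF-α 7.8, IL-8 15.7 pg/mL. Cells from 8 donors; Kruskal–Wallis then Wilcoxon–Mann–Whitney tests.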

Macrophage [3] = test: Antiinflammatory activity against human PBMC derived primary macrophages assessed as reduction in LPS-induced TNF-alpha level at 50 uM incubated for 24 hrs by ELISA relative to control; type: functional; procedure, shortened: as §2
Mus musculus [4] = test: Antiinflammatory activity in BALB/cJRj mouse air pouch model assessed as decrease in LPS-stimulated monocyte recruitment in air pouch at 2 to 20 uM, sc measured after 6 hrs by flow cytometry analysis; type: functional, organism-based; conditions: dose 2-20 µM
Procedure, shortened: (§3)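 Seven-week-old BALB/cJRj mice. Dorsal subcutaneous air pouch made under isoflurane with 3 mL filtered air on day 0, refilled day 3. On day 7, 2 mL LPS (10 ng/mL) in 0.5% DMSO with compound at 2, 20 or 200 µM injected into the pouch; controls got 0.5% DMSO in saline. After 6 h, exudate collected by lavage with 2 mL 5 mM PBS-EDTA. Cells counted and stained for Ly6G and F4/80, then analysed by flow cytometry. Eight to 17 animals per group.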

Macrophage [5] = test: Antiinflammatory activity against human PBMC derived primary macrophages assessed as reduction in LPS-induced IL-8 level at 20 uM incubated for 24 hrs by ELISA relative to control; type: functional; procedure, shortened: as §2
[6] = Lipophilicity, logP of compound; type: physicochemical; conditions: octanol/water
Procedure, shortened: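 LogP calculated with software, not measured.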

[7] = target: T1, 3',5'-cyclic-AMP phosphodiesterase 4B; test: Inhibition of recombinant human PDE-4B expressed in Escherichia coli using cAMP as substrate incubated for 60 mins by PDE4 assay kit method; procedure, shortened: as §1
Macrophage [8] = test: Antiinflammatory activity against human PBMC derived primary macrophages assessed as reduction in LPS-induced cell morphology changes at 50 uM incubated for 24 hrs by scanning electron microscopic analysis; type: functional, cell-based
Procedure, shortened: (§4)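 Human PBMCs isolated from EDTA blood (red cells lysed by hypotonic shock), grown on coverslips in RPMI 1640 + 10% heat-inactivated FBS with 25 ng/mL M-CSF for 24 h at 37 °C, 5% CO2. Non-adherent cells removed, then 24 h stimulation with LPS 10 ng/mL in 0.5% DMSO ± compound. Cells fixed in 2.5% glutaraldehyde, dehydrated in ethanol, dried with HMDS, gold-palladium coated, imaged by FE-SEM at 2 kV.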

Macrophage [9] = test: Antiinflammatory activity against human PBMC derived primary macrophages assessed as reduction in LPS-induced IL-1beta level at 50 uM incubated for 24 hrs by ELISA relative to control; type: functional; procedure, shortened: as §2
Mus musculus [10] = test: Antiinflammatory activity in BALB/cJRj mouse air pouch model assessed as decrease in LPS-stimulated monocyte recruitment in air pouch at 200 uM, sc measured after 6 hrs by flow cytometry analysis relative to control; type: functional; procedure, shortened: as §3
Macrophage [11] = test: Antiinflammatory activity against human PBMC derived primary macrophages assessed as reduction in LPS-induced IL-1beta level at 20 uM incubated for 24 hrs by ELISA relative to control; type: functional; procedure, shortened: as §2
Macrophage [12] = test: Antiinflammatory activity against human PBMC derived primary macrophages assessed as reduction in LPS-induced IL-6 level at 10 uM incubated for 24 hrs by ELISA relative to control; type: functional; procedure, shortened: as §2
Macrophage [13] = test: Antiinflammatory activity against human PBMC derived primary macrophages assessed as reduction in LPS-induced IL-8 level at 50 uM incubated for 24 hrs by ELISA relative to control; type: functional; procedure, shortened: as §2
Mus musculus [14] = test: Antiinflammatory activity in BALB/cJRj mouse air pouch model assessed as decrease in LPS-stimulated macrophage recruitment in air pouch at 2 to 20 uM, sc measured after 6 hrs by flow cytometry analysis; type: functional, organism-based; conditions: dose 2-20 µM; procedure, shortened: as §3
Macrophage [15] = test: Antiinflammatory activity against human PBMC derived primary macrophages assessed as reduction in LPS-induced IL-6 level at 5 uM incubated for 24 hrs by ELISA relative to control; type: functional; procedure, shortened: as §2
Macrophage [16] = test: Antiinflammatory activity against human PBMC derived primary macrophages assessed as reduction in LPS-induced TNF-alpha level at 5 uM incubated for 24 hrs by ELISA relative to control; type: functional; procedure, shortened: as §2
Macrophage [17] = test: Antiinflammatory activity against human PBMC derived primary macrophages assessed as reduction in LPS-induced IL-6 level at 20 uM incubated for 24 hrs by ELISA relative to control; type: functional; procedure, shortened: as §2
Macrophage [18] = test: Cytotoxicity against human PBMC derived primary macrophages assessed as reduction in cell viability at 5 to 50 uM incubated for 24 hrs by LDH assay; type: cell-based; conditions: dose 5-50 µM
Procedure, shortened: (§5)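 Cell death in human PBMC-derived macrophages (M-CSF 25 ng/mL, 24 h) after 24 h LPS (10 ng/mL, 0.5% DMSO) plus compound at 5–50 µM. LDH activity measured in supernatant with a commercial kit, absorbance at 492 nm corrected at 700 nm. Eight donors.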

Macrophage [19] = test: Cytotoxicity against human PBMC derived primary macrophages assessed as reduction in cell viability at 10 uM incubated for 24 hrs by LDH assay; type: cell-based; procedure, shortened: as §5
Mus musculus [20] = test: Antiinflammatory activity in BALB/cJRj mouse air pouch model assessed as decrease in LPS-stimulated monocyte recruitment in air pouch at 20 uM, sc measured after 6 hrs by flow cytometry analysis (reference value: 1.9); type: functional; procedure, shortened: as §3
Macrophage [21] = test: Antiinflammatory activity against human PBMC derived primary macrophages assessed as reduction in LPS-induced vesicle number at 10 uM incubated for 24 hrs by scanning electron microscopic analysis; type: functional, cell-based; procedure, shortened: as §4
Macrophage [22] = test: Antiinflammatory activity against LPS-treated human PBMC derived primary macrophages assessed as intricate cytoplasm at 10 uM incubated for 24 hrs by scanning electron microscopic analysis; type: functional, cell-based; procedure, shortened: as §4
Macrophage [23] = test: Antiinflammatory activity against LPS-treated human PBMC derived primary macrophages assessed as increase in flattened cell morphology at 10 uM incubated for 24 hrs by scanning electron microscopic analysis; type: functional, cell-based; procedure, shortened: as §4
Macrophage [24] = test: Antiinflammatory activity against human PBMC derived primary macrophages assessed as reduction in LPS-induced IL-8 level at 10 uM incubated for 24 hrs by ELISA relative to control; type: functional; procedure, shortened: as §2
Mus musculus [25] = test: Antiinflammatory activity in BALB/cJRj mouse air pouch model assessed as decrease in LPS-stimulated monocyte recruitment in air pouch at 2 uM, sc measured after 6 hrs by flow cytometry analysis; type: functional, organism-based; procedure, shortened: as §3
Macrophage [26] = test: Antiinflammatory activity against LPS-induced human PBMC derived primary macrophages assessed as increase in cell size at 10 uM incubated for 24 hrs by scanning electron microscopic analysis; type: functional, cell-based; procedure, shortened: as §4
Mus musculus [27] = test: Antiinflammatory activity in BALB/cJRj mouse air pouch model assessed as decrease in LPS-stimulated monocyte recruitment in air pouch at 200 uM, sc measured after 6 hrs by flow cytometry analysis (reference value: 1.9); type: functional; procedure, shortened: as §3
Mus musculus [28] = test: Antiinflammatory activity in BALB/cJRj mouse air pouch model assessed as decrease in LPS-stimulated macrophage recruitment in air pouch at 2 to 200 uM, sc measured after 6 hrs by flow cytometry analysis; type: functional, organism-based; conditions: dose 2-200 µM; procedure, shortened: as §3

T1 sequence (Q07343 whole entry): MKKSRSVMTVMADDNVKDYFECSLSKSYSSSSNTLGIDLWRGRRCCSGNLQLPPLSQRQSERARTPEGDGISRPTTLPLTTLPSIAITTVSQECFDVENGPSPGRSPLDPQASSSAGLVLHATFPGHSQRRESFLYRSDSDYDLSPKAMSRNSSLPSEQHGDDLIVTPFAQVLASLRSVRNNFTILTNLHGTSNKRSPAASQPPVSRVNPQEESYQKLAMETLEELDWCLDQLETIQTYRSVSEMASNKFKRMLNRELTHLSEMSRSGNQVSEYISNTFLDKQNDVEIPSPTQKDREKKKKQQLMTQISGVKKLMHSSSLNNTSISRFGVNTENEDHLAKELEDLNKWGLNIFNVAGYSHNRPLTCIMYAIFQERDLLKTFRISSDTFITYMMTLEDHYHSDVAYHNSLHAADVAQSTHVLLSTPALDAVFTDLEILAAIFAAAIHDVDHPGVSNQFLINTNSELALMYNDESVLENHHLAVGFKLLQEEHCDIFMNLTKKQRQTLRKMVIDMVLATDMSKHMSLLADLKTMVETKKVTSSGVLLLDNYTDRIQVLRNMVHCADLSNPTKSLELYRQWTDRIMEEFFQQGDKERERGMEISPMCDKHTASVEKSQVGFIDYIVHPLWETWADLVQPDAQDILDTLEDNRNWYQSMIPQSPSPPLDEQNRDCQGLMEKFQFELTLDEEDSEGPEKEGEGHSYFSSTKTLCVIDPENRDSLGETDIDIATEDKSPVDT

Row | SMILES | inhibition [1] [%] | other results
1 | Cc1cc(-c2c[nH]c3ccc(I)cc23)c(=O)[nH]n1 | 5.9 | –
2 | Cc1cc(-c2c[nH]c3ccc([N+](=O)[O-])cc23)c(=O)[nH]n1 | 26.8 | –
3 | CC1=NN(Cc2ccccc2)C(=O)C(c2c[nH]c3ccccc23)C1 (stereo not given) | 17.7 | –
4 | CC1=NNC(=O)C(c2c[nH]c3ccccc23)C1 (stereo not given) | 32.3 | –
5 | CC1=NN(Cc2ccccc2)C(=O)C(c2c[nH]c3ccc(I)cc23)C1 (stereo not given) | 4.5 | –
6 | CC1=NNC(=O)C(c2c[nH]c3ccc(Br)cc23)C1 (stereo not given) | 9.8 | –
7 | COc1ccc2[nH]cc(C3CC(C)=NN(Cc4ccccc4)C3=O)c2c1 (stereo not given) | 28.9 | –
8 | CC1=NN(Cc2ccccc2)C(=O)C(c2c[nH]c3ccc(Br)cc23)C1 (stereo not given) | 8.7 | –
9 | Cc1cc(-c2c[nH]c3ccccc23)c(=O)n(C)n1 | 15.3 | –
10 | CC1=NNC(=O)C(c2c[nH]c3ccc(I)cc23)C1 (stereo not given) | 2.2 | –
11 | CC(C)Cn1c(=O)n(C)c(=O)c2nc[nH]c21 | 38 | –
12 | Cc1cc(-c2c[nH]c3ccc(F)cc23)c(=O)[nH]n1 | 23.6 | –
13 | Cc1cc(-c2c[nH]c3ccccc23)c(=O)[nH]n1 | 45.6 | –
14 | CC1=NNC(=O)C(c2c[nH]c3ccc(F)cc23)C1 (stereo not given) | 12.8 | –
15 | Cc1cc(-c2c[nH]c3ccc(F)cc23)c(=O)n(Cc2ccccc2)n1 | 17.6 | –
16 | CC1=NNC(=O)C(c2c[nH]c3ccc([N+](=O)[O-])cc23)C1 (stereo not given) | 19.5 | –
17 | COc1ccc2[nH]cc(-c3cc(C)n[nH]c3=O)c2c1 | 63.9 | inhibition at 50 µM (Macrophage [2]): 21%; inhibition at 50 µM (Macrophage [3]): 47%; inhibition (Mus musculus [4]): Active; inhibition at 20 µM (Macrophage [5]): 16%; logP [6]: 0.43; IC50 [7]: 251 nM; Activity (Macrophage [8]): Active; inhibition at 50 µM (Macrophage [9]): 54%; inhibition in vivo at 200 µM (Mus musculus [10]): 69%; inhibition at 20 µM (Macrophage [11]): 58%; inhibition at 10 µM (Macrophage [12]): 23%; inhibition at 50 µM (Macrophage [13]): 25%; inhibition (Mus musculus [14]): Active; inhibition at 5 µM (Macrophage [15]): 16%; inhibition at 5 µM (Macrophage [16]): 43%; inhibition at 20 µM (Macrophage [17]): 28%; Activity (Macrophage [18]): Non-Toxic
18 | Cc1cc(-c2c[nH]c3ccc(Br)cc23)c(=O)n(Cc2ccccc2)n1 | 14.2 | –
19 | COc1ccc2[nH]cc(-c3cc(C)nn(Cc4ccccc4)c3=O)c2c1 | 49.1 | –
20 | COc1ccc2[nH]cc(C3CC(C)=NN(C)C3=O)c2c1 (stereo not given) | 13.4 | –
21 | O=C(Nc1c(Cl)cncc1Cl)c1ccc(OC(F)F)c(OCC2CC2)c1 [ROFLUMILAST] | 74.6 | Activity (Macrophage [19]): Non-Toxic; fold change (FC) (Mus musculus [20]): 3.5; Activity (Macrophage [21]): Active; Activity (Macrophage [22]): Active; Activity (Macrophage [23]): Active; inhibition at 10 µM (Macrophage [24]): 10%; inhibition (Mus musculus [25]): inactive; Activity (Macrophage [26]): Active; fold change (FC) (Mus musculus [27]): 2; inhibition (Mus musculus [28]): inactive
22 | CC1=NN(C)C(=O)C(c2c[nH]c3ccccc23)C1 (stereo not given) | 8.7 | –
23 | Cc1cc(-c2c[nH]c3ccccc23)c(=O)n(Cc2ccccc2)n1 | 30.1 | –
24 | CC1=NN(Cc2ccccc2)C(=O)C(c2c[nH]c3ccc(F)cc23)C1 (stereo not given) | 9.4 | –
25 | COc1ccc2[nH]cc(-c3cc(C)nn(C)c3=O)c2c1 | 21.8 | –
26 | Cc1cc(-c2c[nH]c3ccc(I)cc23)c(=O)n(Cc2ccccc2)n1 | 8.9 | –
27 | COc1ccc2[nH]cc(C3CC(C)=NNC3=O)c2c1 (stereo not given) | 37.5 | –
28 | Cc1cc(-c2c[nH]c3ccc(Br)cc23)c(=O)[nH]n1 | 16.8 | –
